Experimental data pooled from the literature.
Compare with care: the assays were run in different laboratories.
Target: Dual specificity tyrosine-phosphorylation-regulated kinase 1A (DYRK1A, Homo sapiens, UniProt Q13627)

Structure (SMILES)	test	setting	measurement	result
COc1ncccc1-c1cnn2ccc(N3CCN(C(=O)OC(C)C)CC3)nc12	binding, competition with immobilised ligand	1 µM	remaining binding	95%
Cn1cc(-c2cccc(N3CCc4c(sc5c4CC(C)(C)C5)C3=O)c2CO)cc(Nc2ccncn2)c1=O	enzyme activity, inhibitor	1 µM	inhibition	5%
CC(C)(C)c1cc(C=C(C#N)C#N)cc(Br)c1O	enzyme activity, inhibitor	0.5 µM	remaining activity	95.4%
Nc1ncc(-c2nc(N3CCOCC3)nc(N3CCOCC3)n2)c(C(F)F)n1	cell-free assay, competition with immobilised ligand	10 µM	remaining binding	48%
O=c1[nH]c2ccccc2n1C1CCN(Cc2ccc(-c3[nH]c4cc5ncnc5cc4nc3-c3ccccc3)cc2)CC1	cell-free assay	0.5 µM	remaining signal	101%
COc1cc(Nc2ncc(F)c(Nc3ccc4c(n3)NC(=O)C(C)(C)O4)n2)cc(OC)c1OC	binding, competition with immobilised ligand	10 µM	inhibition	91%
Cn1cncc1[C@](O)(COc1ccc(C#N)cc1-c1ccc(OC(F)(F)F)cc1)c1ccc(C#N)cc1	cell-free assay, competition with immobilised ligand	1 µM	remaining binding	81%
Cn1cc(-c2cc(F)cc(N3CCn4c(cc5c4CCCC5)C3=O)c2CO)cc(Nc2ccc(N3CCN(C4COC4)CC3)cn2)c1=O	enzyme activity, inhibitor	0.1 µM	inhibition	4%
N#CC1(c2ccccn2)CCN(Cc2cc(C(=O)O)c(=O)n3ccccc23)CC1	cell-free assay, competition with immobilised ligand	1 µM	remaining binding	97%
Cc1nn(C)cc1-c1nc2c(N3CCN(Cc4ccc(Cl)cc4)CC3)c(Cl)cnc2[nH]1	binding, competition with immobilised ligand	1 µM	remaining binding	82%
